Type in all cases: functional
Assay [1] relates to Aspergillus flavus. Briefly: In vivo Evaluation of minimum inhibitory concentration against Aspergillus flavus 19. The settings on record: in the assay text read “In vitro” for “In vivo”. The essentials:
(§1)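 Stocks are 800 μg/mL in 50% ethanol. Each plate gets 10 μL of inoculum at 10^5 cfu/mL. Incubation at 25 °C, 48 h for yeasts and 120 h for dermatophytes and molds. Organisms are ATCC strains or clinical isolates.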

Assay [2] deals with Candida albicans. Briefly: […] Evaluation of minimum inhibitory concentration against Candida albicans 406. A digest of the protocol: as §1
For assay [3], the system named is Candida albicans. In words: […] Evaluation of minimum inhibitory concentration against Candida albicans 60. The essentials: as §1
For assay [4], the system named is Candida albicans. Briefly: In vitro Evaluation of minimum inhibitory concentration against Candida albicans 76. The essentials: as §1
In assay [5] the test system is Meyerozyma guilliermondii. In words: In vitro Evaluation of minimum inhibitory concentration against Candida guilliermondii 26. A digest of the protocol: as §1
In assay [6] the test system is Candida parapsilosis. In words: In vitro evaluation of minimum inhibitory concentration against Candida parapsilosis 61. The essentials:
as §1

Assay [7] relates to Candida tropicalis. In words: In vitro evaluation of minimum inhibitory concentration against Candida tropicalis 2.11. The essentials: as §1
Assay [8] concerns Mus sp. In words: In vivo evaluation of % survival rate after peroral administration on 3rd day at dose 2.5 mg/kg. The following applies: Mus sp., po.
Assay [9] concerns Mus sp. In words: In vivo evaluation of % survival rate after peroral administration on 5th day at dose 1 mg/kg. The following applies: route oral, 1 mg/kg.
Assay [10] has as its system Mus sp. Briefly: In vivo evaluation of % survival rate after peroral administration on 5th day at dose 2.5 mg/kg. The settings on record: Mus sp., po.
Assay [11] deals with Mus sp. Briefly: In vivo evaluation of % survival rate after peroral administration on 7th day at dose 1 mg/kg. The following applies: route oral, 1 mg/kg.
In assay [12] the test system is Mus sp. In words: In vivo evaluation of % survival rate after peroral administration on 7th day at dose 2.5 mg/kg. The settings on record: Mus sp., po.
For assay [13], the system named is Mus sp. In words: In vivo evaluation of % survival rate after peroral administration on 9th day at dose 1 mg/kg. The settings on record: route oral, 1 mg/kg.
Assay [14] has as its system Mus sp. Briefly: In vivo evaluation of % survival rate after peroral administration on 9th day at dose 2.5 mg/kg. The following applies: Mus sp., po.
Assay [15] deals with Rhodotorula mucilaginosa. In words: In vitro evaluation of minimum inhibitory concentration against Rhodotorula rubra 16. The essentials:
as §1

Assay [16] deals with Kluyveromyces marxianus. Briefly: In vitro evaluation of minimum inhibitory concentration against Candida pseudotropicalis 13. The essentials:
as §1

≈ marks a conversion by molar mass, not a printed value.

As for `C[C@H]1N(C(=O)c2ccc(C(F)(F)F)cc2)CC(=O)O[C@@]1(Cn1cncn1)c1ccc(Cl)cc1Cl` (racemic), the minimal inhibitory concentration (MIC) is more than 80 µg/mL in assay [1]; 5 µg/mL (≈ 9.74 µM) in [2]; 10 µg/mL (≈ 19.5 µM) in assay [3]; 20 µg/mL (≈ 39 µM) in [4]; 80 µg/mL (≈ 156 µM) in assay [5]; 40 µg/mL (≈ 77.9 µM) in [6]. In addition, the MIC in assay [7] was found to be 80 µg/mL (≈ 156 µM); in assay [15], 80 µg/mL (≈ 156 µM); in assay [16], 20 µg/mL (≈ 39 µM). Also, the survival at 2.5 mg/kg in assay [8], in assay [10], in [12] and in assay [14] was 100% throughout. In addition, the Survival in assay [9] was determined as 80%; in assay [11], 55%; in [13] it was 45%.

Values taken from ChEMBL document CHEMBL1128448, “Synthesis and antifungal activity of new azole derivatives containing an N-acylmorpholine ring” (1995).
